{"data": "Assay results gathered from unrelated publications", "target": "Uncharacterized serine/threonine-protein kinase SBK3 (SBK3, Homo sapiens, UniProt P0C264)", "Sequence (P0C264 1-359, as in one of the studies)": "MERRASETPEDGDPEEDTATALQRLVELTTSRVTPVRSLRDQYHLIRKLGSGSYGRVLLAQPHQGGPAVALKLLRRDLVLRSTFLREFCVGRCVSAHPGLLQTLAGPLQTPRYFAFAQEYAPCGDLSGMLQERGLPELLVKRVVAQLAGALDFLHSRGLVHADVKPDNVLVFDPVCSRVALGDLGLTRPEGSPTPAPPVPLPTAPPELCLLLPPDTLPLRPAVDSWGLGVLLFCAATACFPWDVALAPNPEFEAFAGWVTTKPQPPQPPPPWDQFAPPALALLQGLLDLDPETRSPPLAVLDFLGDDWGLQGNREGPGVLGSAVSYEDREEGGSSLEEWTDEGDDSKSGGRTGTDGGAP", "note": "Each line is one published result; the experiments were not run side by side."}
{"Structure (SMILES)": "CS(=O)(=O)c1cc(C2(NC(=O)c3cncc4c3cnn4-c3ccc(F)cc3)CC2)ccn1", "effect on": "cell-free assay", "technique": "competition with immobilised ligand", "tested at": "1 µM", "remaining binding [%]": 100}
{"Structure (SMILES)": "O=C(c1ccc(Nc2ncc(Cl)c(-c3cc4ccccc4s3)n2)cc1)N1CCC(N2CCCC2)CC1", "effect on": "binding", "technique": "competition with immobilised ligand", "tested at": "1 µM", "remaining binding [%]": 86}
{"Structure (SMILES)": "CCN1CCN(Cc2ccc(C(=O)Nc3ccc(C)c(Oc4ccc5c(c4)CC(=O)N5)c3)cc2C(F)(F)F)CC1", "effect on": "binding", "technique": "competition with immobilised ligand", "tested at": "1 µM", "remaining binding [%]": 100}
{"Structure (SMILES)": "COCCOc1nc(-c2ccc(Cl)nc2)nc2c1CN(C(=O)c1ncn3ccccc13)CC2", "effect on": "cell-free assay", "technique": "competition with immobilised ligand", "tested at": "0.1 µM", "remaining binding [%]": 100}
{"Structure (SMILES)": "COc1ncc2cc3ccccc3nc2c1C#N", "effect on": "cell-free assay", "technique": "competition with immobilised ligand", "tested at": "5 µM", "remaining binding [%]": 100}
{"Structure (SMILES)": "C=CC(=O)N1CCC(C(=O)NCC(=O)N2CCN(c3nc(-c4cnc(N)nc4C(F)F)nc(N4CCOCC4)n3)CC2)CC1", "effect on": "binding", "technique": "competition with immobilised ligand", "tested at": "1 µM", "remaining binding [%]": 87}
{"Structure (SMILES)": "CN(C)c1nccc(-c2cnn3ncccc23)n1", "effect on": "binding", "tested at": "1 µM", "remaining binding [%]": 100}
{"Structure (SMILES)": "Nc1ncc2c(n1)-c1c([nH]c3ccc(C#CC4CC4)cc13)CCCC2", "effect on": "binding", "technique": "competition with immobilised ligand", "tested at": "1 µM", "remaining binding [%]": 100}
{"Structure (SMILES)": "CCCCN(CCCC)C(=O)CN1C[C@@H](c2cc(OC)c3c(c2)OCO3)[C@H](C(=O)O)[C@H]1CC(C)(C)CCC", "effect on": "cell-free assay", "technique": "competition with immobilised ligand", "tested at": "1 µM", "remaining binding [%]": 100}
{"Structure (SMILES)": "CN(C)c1ncc(F)c(-c2cnn3ncccc23)n1", "effect on": "binding", "tested at": "1 µM", "remaining binding [%]": 74}
{"Structure (SMILES)": "O=C(c1ccc(Nc2ncc(Cl)c(-c3ccc(Cl)s3)n2)cc1)N1CCC(N2CCCC2)CC1", "effect on": "binding", "technique": "competition with immobilised ligand", "tested at": "1 µM", "remaining binding [%]": 62}
{"Structure (SMILES)": "c1cnn2ncc(-c3ccnc(N4CCC45COC5)n3)c2c1", "effect on": "binding", "tested at": "1 µM", "remaining binding [%]": 71}
{"Structure (SMILES)": "Cn1nc(C(=O)NCc2ccc(C(=O)O)cc2)cc1-c1ccc2[nH]ccc2c1", "effect on": "cell-free assay", "technique": "competition with immobilised ligand", "tested at": "0.1 µM", "remaining binding [%]": 79}
{"Structure (SMILES)": "COc1cnc(Nc2cccc(S(N)(=O)=O)c2)nc1N1CCN(c2ccccc2)C(=O)C1", "effect on": "binding", "technique": "competition with immobilised ligand", "tested at": "1 µM", "remaining binding [%]": 64}
{"Structure (SMILES)": "O=C(N[C@H]1CCCCC/C=C\\C2C[C@@]2(C(=O)O)NC(=O)[C@@H]2C[C@@H](Oc3ccncc3)CN2C1=O)OC1CCCC1 (stereo partly drawn)", "effect on": "binding", "technique": "competition with immobilised ligand", "tested at": "1 µM", "remaining binding [%]": 79}
{"Structure (SMILES)": "N[C@@H]1CCN(c2nccc(-c3cnn4ncccc34)n2)C1", "effect on": "binding", "tested at": "1 µM", "remaining binding [%]": 100}
{"Structure (SMILES)": "O=C(NCCCN1CCOCC1)c1ccc(Nc2nccc(-c3cc4ccccc4s3)n2)cc1", "effect on": "binding", "technique": "competition with immobilised ligand", "tested at": "1 µM", "remaining binding [%]": 91}
{"Structure (SMILES)": "F[C@@H]1CCN(c2nccc(-c3cnn4ncccc34)n2)C1", "effect on": "binding", "tested at": "1 µM", "remaining binding [%]": 100}
{"Structure (SMILES)": "Cc1nc(Cc2cccc(C(F)(F)F)c2)sc1-c1ccc(C(N)=O)nc1", "effect on": "cell-free assay", "technique": "competition with immobilised ligand", "tested at": "1 µM", "remaining binding [%]": 100}
{"Structure (SMILES)": "c1cncc(-c2cccc(Nc3nccc(NC4CCCCC4)n3)c2)c1", "effect on": "binding", "technique": "competition with immobilised ligand", "tested at": "10 µM", "remaining binding [%]": 33}
{"Structure (SMILES)": "O=C(NCC1CCOCC1)c1n[nH]cc1NC(=O)c1c(F)cccc1F", "effect on": "binding", "technique": "competition with immobilised ligand", "tested at": "1 µM", "remaining binding [%]": 68}
